Laboratory results from ChEMBL document CHEMBL3751698, “5,7-Disubstituted-[1,2,4]triazolo[1,5-a][1,3,5]triazines as pharmacological tools to explore the antagonist selectivity profiles toward adenosine receptors” (Eur J Med Chem, 2016).

Columns and labels:
Adenosine receptor A2b = target: T1, Adenosine receptor A2b (Homo sapiens, UniProt P29275); assay: Antagonist activity at human A2B adenosine receptor expressed in CHO cell membranes assessed as inhibition of NECA stimulated adenylyl cyclase activity; format: functional, cell-based
T1 sequence (P29275 whole entry): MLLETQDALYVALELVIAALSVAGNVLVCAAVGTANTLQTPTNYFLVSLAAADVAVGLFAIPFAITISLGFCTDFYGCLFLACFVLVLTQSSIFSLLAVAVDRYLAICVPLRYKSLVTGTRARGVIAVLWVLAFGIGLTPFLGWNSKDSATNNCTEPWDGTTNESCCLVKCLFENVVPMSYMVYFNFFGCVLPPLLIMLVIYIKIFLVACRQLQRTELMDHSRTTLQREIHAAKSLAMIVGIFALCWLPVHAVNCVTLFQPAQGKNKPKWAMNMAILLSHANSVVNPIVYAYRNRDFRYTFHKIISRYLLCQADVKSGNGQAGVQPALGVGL
How it was run: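 CHO cells stably expressing hA2B; crude membranes from a single high-speed spin, resuspended in 50 mM Tris/HCl pH 7.4 and used fresh. Incubated 20 min with about 150,000 cpm [α-32P]ATP in a mixture without EDTA and NaCl. IC50 for inhibition of NECA-stimulated cyclase obtained by Hill equation fit.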

Adenosine receptor A3 = target: T2, Adenosine receptor A3 (Homo sapiens, UniProt P0DMS8); assay: Displacement of [3H]HEMADO from human A3 adenosine receptor expressed in CHO cell membranes
T2 sequence (P0DMS8 whole entry): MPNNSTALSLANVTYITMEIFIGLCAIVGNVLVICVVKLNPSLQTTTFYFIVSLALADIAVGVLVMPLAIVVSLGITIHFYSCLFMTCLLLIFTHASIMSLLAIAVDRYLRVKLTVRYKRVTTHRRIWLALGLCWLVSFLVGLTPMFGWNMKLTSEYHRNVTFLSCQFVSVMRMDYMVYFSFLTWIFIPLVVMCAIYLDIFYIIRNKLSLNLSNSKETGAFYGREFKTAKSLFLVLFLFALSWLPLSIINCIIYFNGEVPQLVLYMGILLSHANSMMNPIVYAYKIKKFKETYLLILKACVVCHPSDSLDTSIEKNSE
How it was run: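 Two-step centrifugation (1,000 x g, then 100,000 x g) of stably transfected CHO cells gave the membranes. Displacement of 1 nM [3H]HEMADO; nonspecific binding taken with 100 µM R-PIA. Ki computed from competition data.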

Homo sapiens [1] = organism: Homo sapiens; assay: Selectivity index, ratio of Ki for human A3 adenosine receptor to Ki for human A2A adenosine receptor
Adenosine receptor A2a = Adenosine receptor A2a (Homo sapiens, UniProt P29274); assay: Displacement of [3H]NECA from human A2A adenosine receptor expressed in CHO cell membranes
How it was run: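 Crude membranes from stably transfected CHO cells, prepared by a two-step spin (1,000 x g, then 100,000 x g). Competition with 10 nM [3H]NECA, with nonspecific binding measured in presence of 100 µM R-PIA. Ki derived from competition experiments.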

Adenosine receptor A1 = target: T3, Adenosine receptor A1 (Homo sapiens, UniProt P30542); assay: Displacement of [3H]CCPA from human A1 adenosine receptor expressed in CHO cell membranes; details: read-out: Ki
T3 sequence (P30542 whole entry): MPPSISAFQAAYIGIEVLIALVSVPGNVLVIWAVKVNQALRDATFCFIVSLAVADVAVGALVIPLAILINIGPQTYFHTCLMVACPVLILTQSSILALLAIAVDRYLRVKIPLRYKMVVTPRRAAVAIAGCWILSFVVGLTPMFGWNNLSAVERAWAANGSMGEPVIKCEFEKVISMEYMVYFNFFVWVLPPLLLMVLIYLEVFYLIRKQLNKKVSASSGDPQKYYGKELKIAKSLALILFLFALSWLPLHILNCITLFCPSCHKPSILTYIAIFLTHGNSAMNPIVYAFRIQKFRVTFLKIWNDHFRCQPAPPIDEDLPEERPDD
How it was run: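 Membranes from stably transfected CHO cells (1,000 x g spin to clear nuclei and debris, then 100,000 x g pellet), resuspended in binding buffer and frozen. Competition against 1 nM [3H]CCPA; nonspecific binding defined with 1 mM theophylline. Ki calculated from competition curves.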

Homo sapiens [2] = organism: Homo sapiens; assay: Selectivity index, ratio of Ki for human A1 adenosine receptor to Ki for human A2A adenosine receptor

Chain of Adenosine receptor A2a (P29274 whole entry): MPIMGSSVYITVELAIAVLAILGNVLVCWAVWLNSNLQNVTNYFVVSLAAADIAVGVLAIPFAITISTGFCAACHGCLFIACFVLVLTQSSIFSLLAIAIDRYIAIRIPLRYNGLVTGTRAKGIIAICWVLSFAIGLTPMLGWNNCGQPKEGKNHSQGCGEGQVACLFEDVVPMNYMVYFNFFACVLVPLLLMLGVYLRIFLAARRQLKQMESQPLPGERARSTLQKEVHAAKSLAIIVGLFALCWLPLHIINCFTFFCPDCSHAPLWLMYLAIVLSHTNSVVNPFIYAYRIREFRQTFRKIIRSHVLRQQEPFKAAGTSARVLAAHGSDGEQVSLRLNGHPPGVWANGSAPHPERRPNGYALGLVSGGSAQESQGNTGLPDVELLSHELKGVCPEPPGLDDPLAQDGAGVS

| IC50 (Adenosine receptor A2b) | Ki (Adenosine receptor A3) | Ratio Ki (Homo sapiens [1]) | Ki (Adenosine receptor A2a) | Ki (Adenosine receptor A1) | Ratio Ki (Homo sapiens [2]) | SMILES |
| --- | --- | --- | --- | --- | --- | --- |
| > 30 µM | 123 nM | 2.82 | 43.6 nM | > 100000 nM | > 2290 | Fc1ccc(CNc2nc(NCc3ccc(F)cc3)n3nc(-c4ccco4)nc3n2)cc1 |
| > 30 µM | 905 nM | 6.33 | 143 nM | 361 nM | 2.52 | CNc1nc(NC2CCCCC2)n2nc(-c3ccco3)nc2n1 |
| > 30 µM | 375 nM | 0.67 | 560 nM | > 100000 nM | > 178 | c1ccc(CNc2nc(Oc3ccccc3)nc3nc(-c4ccco4)nn23)cc1 |
| > 30 µM | 349 nM | 44.3 | 7.87 nM | 946 nM | 120 | O=C(Nc1ccccc1)Nc1nc(NC2CCCCC2)nc2nc(-c3ccco3)nn12 |
| > 30 µM | 13400 nM | 6.23 | 2150 nM | 24400 nM | 11.3 | CC(C)Nc1nc(NC(=O)c2ccccc2)n2nc(-c3ccco3)nc2n1 |
| 2.21 µM | 30.8 nM | 27.7 | 1.11 nM | 94.6 nM | 85.2 | Nc1nc(NCc2ccccc2)nc2nc(-c3ccco3)nn12 |
| > 30 µM | 75.3 nM | 3.45 | 21.8 nM | 1490 nM | 68.3 | Fc1ccc(CNc2nc(NCc3ccccc3)nc3nc(-c4ccco4)nn23)cc1 |
| 11.8 µM | 37 nM | 1.81 | 20.4 nM | 784 nM | 38.4 | c1ccc(CNc2nc(NCc3ccccc3)n3nc(-c4ccco4)nc3n2)cc1 |
| > 30 µM | 1670 nM | 5.57 | 300 nM | 8960 nM | 29.9 | CNc1nc(NC(=O)Cc2ccccc2)n2nc(-c3ccco3)nc2n1 |
| 13.4 µM | 370 nM | 104 | 3.56 nM | 138 nM | 38.8 | Nc1nc(NC2CCCCC2)nc2nc(-c3ccco3)nn12 |
| > 30 µM | 572 nM | 5.74 | 99.6 nM | 3850 nM | 38.6 | CNc1nc(NC(=O)Nc2ccccc2)n2nc(-c3ccco3)nc2n1 |
| > 30 µM | 1560 nM | 31.6 | 49.3 nM | 2570 nM | 52.1 | CNc1nc(N)n2nc(-c3ccco3)nc2n1 |
| > 30 µM | 275 nM | 1.59 | 173 nM | 2770 nM | 16 | CNc1nc(NCc2ccccc2)n2nc(-c3ccco3)nc2n1 |
| > 30 µM | 1300 nM | 11.6 | 112 nM | > 100000 nM | > 893 | Fc1ccc(CNc2nc(NC3CCCCC3)nc3nc(-c4ccco4)nn23)cc1 |
| 7.62 µM | 45.5 nM | 8.44 | 5.39 nM | 676 nM | 125 | O=C(Cc1ccccc1)Nc1nc(NCc2ccccc2)nc2nc(-c3ccco3)nn12 |
| 4.36 µM | 29.7 nM | 20.6 | 1.44 nM | 311 nM | 216 | O=C(Nc1ccccc1)Nc1nc(NCc2ccccc2)nc2nc(-c3ccco3)nn12 |
